According to ChEMBL document CHEMBL1139900, “Synthesis and SAR studies of a novel class of S1P1 receptor antagonists” (Bioorg Med Chem, 2007):

What was measured:
Type in all cases: functional, cell-based
[1] = molecular target: T1, Sphingosine 1-phosphate receptor 1 (Homo sapiens, UniProt P21453); assay: Antagonist activity at human S1P1 receptor expressed in CHO cell membrane by cAMP assay
Method in brief: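 CHO cells stably expressing human S1P1, kept in selection medium with 125 nM methotrexate, seeded at 4 × 10⁵ cells/well and grown overnight. Serum was removed, cells preincubated 5 min with 1 mM IBMX, then stimulated 15 min with 30 µM forskolin ± 100 nM S1P plus test compound at various concentrations, with IBMX kept present. Cells were lysed in 1% Triton X-100; cAMP read by competitive kit assay (n = 3).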

[2] = molecular target: Sphingosine 1-phosphate receptor 4 (Homo sapiens, UniProt O95977); assay: Antagonist activity at human S1P4 receptor expressed in CHO cell membrane by FLIPR assay
Method in brief: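 S1P4-expressing cells in HAM medium with 10% dialyzed FBS, seeded at 1 × 10⁵ cells/mL and grown 2 days. Buffer: HBSS without phenol red, 20 mM Hepes, 2.5 mM probenecid, pH 7.4. Fluo3-AM (4 µM, with 0.04% pluronic acid) loading for 45–60 min, then washed. Serially diluted compound given 10 min before S1P injection; calcium signal measured on FLIPR.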

[3] = molecular target: Sphingosine 1-phosphate receptor 3 (Homo sapiens, UniProt Q99500); assay: Antagonist activity at human S1P3 receptor expressed in CHO cell membrane by FLIPR assay
Method in brief: (§1)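 Stably transfected CHO cells in HAM medium with 10% dialyzed FBS, seeded at 5 × 10⁴ cells/mL and grown 2 days. Buffer: HBSS without phenol red, 20 mM Hepes, 2.5 mM probenecid, pH 7.4. Loaded 45–60 min with 4 µM Fluo3-AM plus 0.04% pluronic acid, then washed. Serially diluted compound added for 10 min before S1P injection; calcium fluorescence read on FLIPR.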

[4] = molecular target: T1, Sphingosine 1-phosphate receptor 1; assay: Antagonist activity at human S1P1 receptor expressed in CHO cell membrane by FLIPR assay; method in brief: as §1
[5] = molecular target: Sphingosine 1-phosphate receptor 2 (Homo sapiens, UniProt O95136); assay: Antagonist activity at human S1P2 receptor expressed in CHO cell membrane by FLIPR assay; method in brief: as §1
Sequence of Sphingosine 1-phosphate receptor 2 (O95136 whole entry): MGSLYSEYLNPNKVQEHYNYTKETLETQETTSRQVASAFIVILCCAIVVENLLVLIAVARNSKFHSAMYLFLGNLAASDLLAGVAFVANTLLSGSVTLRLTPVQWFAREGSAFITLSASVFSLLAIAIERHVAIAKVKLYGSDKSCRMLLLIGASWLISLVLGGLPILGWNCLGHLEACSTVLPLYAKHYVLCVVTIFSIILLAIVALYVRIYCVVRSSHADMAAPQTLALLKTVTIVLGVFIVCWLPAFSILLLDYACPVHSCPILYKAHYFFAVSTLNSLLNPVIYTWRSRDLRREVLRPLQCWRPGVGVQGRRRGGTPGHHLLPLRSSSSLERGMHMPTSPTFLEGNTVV

T1 sequence (P21453 whole entry): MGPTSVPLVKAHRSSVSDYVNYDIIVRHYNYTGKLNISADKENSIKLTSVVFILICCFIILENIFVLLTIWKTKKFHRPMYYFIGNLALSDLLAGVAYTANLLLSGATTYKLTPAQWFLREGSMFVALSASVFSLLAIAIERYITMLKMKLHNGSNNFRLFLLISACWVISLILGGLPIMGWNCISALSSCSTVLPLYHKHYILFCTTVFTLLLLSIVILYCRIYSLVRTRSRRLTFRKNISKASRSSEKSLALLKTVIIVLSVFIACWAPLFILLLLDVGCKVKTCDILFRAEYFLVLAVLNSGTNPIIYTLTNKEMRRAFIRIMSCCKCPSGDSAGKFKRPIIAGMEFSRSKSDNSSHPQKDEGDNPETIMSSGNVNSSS
Sequence of Sphingosine 1-phosphate receptor 4 (O95977 whole entry, looked up): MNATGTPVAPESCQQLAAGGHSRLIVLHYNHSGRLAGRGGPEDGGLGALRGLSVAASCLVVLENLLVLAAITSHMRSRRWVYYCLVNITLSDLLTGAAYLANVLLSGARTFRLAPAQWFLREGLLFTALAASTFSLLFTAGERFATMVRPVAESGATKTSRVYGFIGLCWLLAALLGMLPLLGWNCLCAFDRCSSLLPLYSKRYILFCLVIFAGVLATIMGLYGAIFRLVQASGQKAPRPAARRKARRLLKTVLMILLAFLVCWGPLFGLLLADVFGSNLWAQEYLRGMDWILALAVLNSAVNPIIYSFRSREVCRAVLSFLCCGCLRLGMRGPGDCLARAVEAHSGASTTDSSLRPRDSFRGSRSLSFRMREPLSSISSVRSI
Sequence of Sphingosine 1-phosphate receptor 3 (Q99500 whole entry): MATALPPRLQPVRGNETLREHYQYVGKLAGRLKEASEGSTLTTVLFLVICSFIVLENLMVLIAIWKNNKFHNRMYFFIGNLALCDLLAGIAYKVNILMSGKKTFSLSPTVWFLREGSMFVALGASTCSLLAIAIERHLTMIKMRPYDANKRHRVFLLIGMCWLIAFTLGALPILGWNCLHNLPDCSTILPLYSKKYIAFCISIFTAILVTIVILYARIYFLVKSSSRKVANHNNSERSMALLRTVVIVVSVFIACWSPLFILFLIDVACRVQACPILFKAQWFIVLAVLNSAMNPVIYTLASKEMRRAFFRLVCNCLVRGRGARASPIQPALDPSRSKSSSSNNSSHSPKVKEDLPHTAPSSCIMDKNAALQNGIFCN

Row | SMILES | IC50 [1] | also measured
1 | CCCCCCCCCCC#CC(O)c1ccccc1-c1ccc(Sc2ccc(OC)cc2)c(S(=O)(=O)O)c1 (configuration not stated) | 700 nM | 
2 | CCCCCCCCCCC#CC(O)c1sccc1-c1ccc(Oc2ccc(OCC)cc2)c(S(=O)(=O)O)c1 (configuration not stated) | 1300 nM | 
3 | CCCCCCCCCCC#CC(O)c1ccccc1-c1ccc(Sc2ccc(OCCCCCCCC)cc2)c(S(=O)(=O)O)c1 (configuration not stated) | > 2400 nM | 
4 | CCCCCCCCCCC#CC(O)c1cccc(-c2ccc(Oc3ccc(OCC)cc3)c(S(=O)(=O)O)c2)c1 (configuration not stated) | 4600 nM | 
5 | CCCCCCCCCCC#CC(C)(O)c1ccccc1-c1ccc(Sc2ccc(OCCCC)cc2)c(S(=O)(=O)O)c1 (configuration not stated) | 1000 nM | 
6 | CCCCCCCCCCC#CC(O)c1ccccc1-c1ccc(Oc2ccccc2OCC)c(S(=O)(=O)O)c1 (configuration not stated) | 8900 nM | 
7 | CCCCCCCCCCCCCCCCCC1=NN(c2ccc(Oc3ccc(OCC)cc3)c(S(=O)(=O)O)c2)C(=O)C1 | 17000 nM | 
8 | CCCCCCCCCCC#CC(O)c1ccccc1-c1ccc(Oc2cccc(OCC)c2)c(S(=O)(=O)O)c1 (configuration not stated) | > 17000 nM | 
9 | CCCCOc1ccc(Sc2ccc(-c3ccccc3C(O)C#CCOCCCO)cc2S(=O)(=O)O)cc1 (configuration not stated) | > 20000 nM | 
10 | CCCCCCCCCCC#CC(O)c1ccc(-c2ccc(Oc3ccc(OCC)cc3)c(S(=O)(=O)O)c2)s1 (configuration not stated) | 5500 nM | 

The next compounds have a lower IC50 [1] than those just listed; values first:

Row | IC50 [1] | SMILES | also measured
11 | 400 nM | CCCCCCCCCCC#CC(O)c1ccccc1-c1ccc(Sc2ccc(OCC)cc2)c(S(=O)(=O)O)c1 (configuration not stated) | 
12 | 400 nM | CCCCCCCCCCC#CC(O)c1ccccc1-c1ccc(Oc2ccc(OCC)cc2)c(S(=O)(=O)O)c1 (configuration not stated) | 
13 | 190 nM | CCCCCCCCCCC#CC(O)c1ccccc1-c1ccc(Sc2ccc(OCCC)cc2)c(S(=O)(=O)O)c1 (configuration not stated) | 
14 | 190 nM | CCCCCCCCCCC#CC(O)c1ccccc1-c1ccc(Sc2ccc(OCCCC)cc2)c(S(=O)(=O)O)c1 (configuration not stated) | IC50 [2]: 40000 nM; IC50 [3]: 13000 nM; IC50 [4]: 1000 nM; IC50 [5]: 24000 nM
15 | 520 nM | CCCCCCCCCCC#CC(O)c1ccccc1-c1ccc(Sc2ccc(OCCCCCC)cc2)c(S(=O)(=O)O)c1 (configuration not stated) | 
16 | 130 nM | CCCCOc1ccc(Sc2ccc(-c3ccccc3C(O)C#CCOCCCCCCCCCCCO)cc2S(=O)(=O)O)cc1 (configuration not stated) | 
17 | 31 nM | CCCCOc1ccc(Sc2ccc(-c3ccccc3C(O)C#CCOCCCCCCCO)cc2S(=O)(=O)O)cc1 (configuration not stated) | IC50 [2]: 6000 nM; IC50 [3]: 5000 nM; IC50 [4]: 500 nM; IC50 [5]: 11000 nM
18 | 98 nM | CCCCOc1ccc(Sc2ccc(-c3ccccc3C(O)C#CCOCCCCCCCCCO)cc2S(=O)(=O)O)cc1 (configuration not stated) | 
19 | 340 nM | CCCCOc1ccc(Sc2ccc(-c3ccccc3C(O)C#CCOCCCCCO)cc2S(=O)(=O)O)cc1 (configuration not stated) | 
